This is an account of results in ChEMBL document CHEMBL4513216, “Probing the Open Global Health Chemical Diversity Library for Multistage-Active Starting Points for Next-Generation Antimalarials” (ACS Infect Dis, 2020).

This data set is described as follows: Toxicity liver stage against HepG2, at 10uM. Type of data set: cell-based. More on the design: test concentration 10 uM, cell line HepG2-A16-CD81EGFP. As to conditions: human, HepG2-A16-CD81EGFP cells; read-out: INHIBITION
In short, it runs like this:
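Uninfected HepG2-A16-CD81EGFP cells, 3 × 10^3 per well, 1536-well, plated on prespotted compound at 10 μM final, parasite-free screening media added to match infected plates; puromycin 10 μM positive, DMSO 0.5% negative; run in parallel with 48 h PbLuc assay at 37 °C, 5% CO2; viability by CellTiter-Glo luminescence, normalized to controls.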
For `COc1cccc(S(=O)(=O)NC(=O)COC2CCCCC2)c1`, the cytotoxicity at 10 µM was -0.502%.

Regarding `COCCN1CCC(C)(c2cc(O)[nH]n2)CC1`, the cytotoxicity at 10 µM is 2.02%.

Take `O=C(NCCCNc1ccc(C(F)(F)F)cn1)c1ccccc1`: the cytotoxicity at 10 µM is -6.07%.

On to `CN1CCN(c2ncccc2CNc2ncccc2C#N)CC1`, for which the cytotoxicity at 10 µM turned out to be 15.4%.

Turning to `Cc1ccccc1C(=O)N1CCC2(CCCN2CCN(C)C)CC1`, the cytotoxicity at 10 µM is 3.56%.

On to `COc1cc(N(C)CCCn2nc(C)cc2C)ncn1`, for which the cytotoxicity at 10 µM was 1.6%.

Take `c1cnn(CCNCc2cnc(N3CCOCC3)nc2)c1`: the cytotoxicity at 10 µM was -1.73%.

As for `NC(=O)CN(Cc1ncc(-c2ccccc2)o1)C1CCCC1`, the cytotoxicity at 10 µM is -4.3%.

Regarding `COc1cccc(CCn2ccnc2-c2cn(C3CCNCC3)nn2)c1`, the cytotoxicity at 10 µM is -7.23%.

Turning to `COCCS(=O)(=O)N(Cc1ccsc1)c1ccccc1`, the cytotoxicity at 10 µM is -4.76%.

In the case of `CNc1nc2c(s1)C(=O)CN(C(=O)[C@@H](N)Cc1cccc(OC)c1)C2`, the cytotoxicity at 10 µM is -4.08%.

On to `CCc1ccc(C(=O)N2CCN(CC(C)O)CC2)o1` (configuration not stated), for which the cytotoxicity at 10 µM is -8.18%.

Regarding `Cc1ccc(C(=O)N2CCCC3(C2)C(=O)N(C)c2ccccc23)c(=O)[nH]1` (configuration not stated), the cytotoxicity at 10 µM is -7.52%.

As for `CN(C)Cc1cnc(C2CCN(C(=O)c3ccccc3F)C2)[nH]1` (configuration not stated), the cytotoxicity at 10 µM was 0.578%.

With `CCCOC1CCCN(C(=O)c2cnc(-c3csc(C)n3)nc2O)C1` (configuration not stated), the cytotoxicity at 10 µM was -1.97%.

For the molecule `CCCN(Cc1ccc(OC)nc1)Cc1ccccc1OC`, the cytotoxicity at 10 µM is -5.85%.

`COCC1CN(C(=O)Cc2ccccn2)Cc2ncn(C)c21` (configuration not stated): the cytotoxicity at 10 µM was determined as 1.73%.

Consider `c1cc(CN2CC[C@H]3C[C@H](c4nc(C5CC5)cs4)O[C@@H]3C2)ccn1`, for which the cytotoxicity at 10 µM was determined as 8.81%.

Consider `COc1cccc(CN2CCc3nc4ccsc4c(=O)n3CC2)c1`, for which the cytotoxicity at 10 µM is -26.5%.

For the molecule `OCC1(Cc2ccccc2F)CCCN(c2ccc3ccccc3n2)C1` (configuration not stated), the cytotoxicity at 10 µM was determined as 22.7%.

`CCn1c(CN(C)C)nnc1C1CCN(Cc2cccc(F)c2F)CC1`: the cytotoxicity at 10 µM amounted to 1.49%.

Turning to `CN(C)S(=O)(=O)N1CC[C@]2(O)CCN(c3cc(C#N)ccn3)C[C@@H]2C1`, the cytotoxicity at 10 µM worked out at 12.3%.

Take `Cc1cnn(CCNCc2nnc(C3CC3)o2)c1`: the cytotoxicity at 10 µM is -7.89%.

In the case of `CCc1nc(C(=O)N2CCN(CCc3ccc(OC)cc3)CC2)c[nH]1`, the cytotoxicity at 10 µM is -9.56%.

As to `CN(Cc1ccc(Cl)s1)C(=O)CN1CC(n2cccn2)C1`, the cytotoxicity at 10 µM is -6.88%.

Consider `Cc1cc(-c2cc(N)c(=O)n(CC(=O)NC3CCCCC3)n2)c(C)o1`, for which the cytotoxicity at 10 µM came to 6.79%.

Regarding `CC(C)c1nccc(-c2nccn2CCS(C)(=O)=O)n1`, the cytotoxicity at 10 µM was 4.68%.

Take `CCN(CC)CCNC(=O)c1cc(OC)c2ccoc2c1`: the cytotoxicity at 10 µM is -0.971%.

As to `CC(C)CNC(=O)C[S+]([O-])Cc1csc(C2CCCCC2)n1` (configuration not stated), the cytotoxicity at 10 µM was -48.5%.

As to `Cc1nc(N(C)C)ncc1C(=O)N[C@H]1Cc2ccccc2[C@@H]1N`, the cytotoxicity at 10 µM amounted to 1.81%.

Take `Cc1ncsc1CCC(=O)NC1CCN(c2ncccc2C#N)CC1`: the cytotoxicity at 10 µM stood at 0.84%.

`Cc1nn(C)cc1-c1cc(C(F)(F)F)n(CCCN)n1`: the cytotoxicity at 10 µM is -6.25%.

On to `c1cc(-c2noc(CN3CCn4c(nnc4C4CC4)C3)n2)co1`, for which the cytotoxicity at 10 µM is -0.986%.

Turning to `Cc1cc(C)n(C2CN(c3nc(N)nc4c3CCCC4)C2)n1`, the cytotoxicity at 10 µM is -44.4%.

With `CC(CNC(=O)CCn1cncn1)N1CCc2ccccc21` (configuration not stated), the cytotoxicity at 10 µM is -157%.

On to `O=S(=O)(CC1CCOCC1)NCc1ncc(-c2ccccc2)o1`, for which the cytotoxicity at 10 µM was -12.6%.

Consider `O=C1NC2(CCN(CCc3ccccc3)CC2)CC1c1ccccc1` (configuration not stated), for which the cytotoxicity at 10 µM was -48.6%.

For the molecule `Cc1ncsc1-c1nnc(C2CCN(Cc3cccc(Cl)c3)CC2)o1`, the cytotoxicity at 10 µM is -8.19%.

With `Cc1cccc(CS(=O)(=O)Cc2ccn(C)c(=O)c2)c1`, the cytotoxicity at 10 µM worked out at 2.29%.

As to `CC(=O)N1CCCC1c1nnn2cc(NCc3cccnc3)ccc12` (configuration not stated), the cytotoxicity at 10 µM turned out to be 17.1%.

Regarding `CC(C)NC(=O)N1CCN(CC2CC2)CC2(CNC(=O)C2)C1` (configuration not stated), the cytotoxicity at 10 µM turned out to be 2.52%.

`O=C(c1ccco1)N1C[C@H]2CCCN(C(=O)c3ccsc3)[C@H]2C1`: the cytotoxicity at 10 µM is 8.36%.

In the case of `Cc1ncsc1CCC(=O)N1CCN(CCn2cncn2)CC1`, the cytotoxicity at 10 µM is 3.21%.

In the case of `CCn1ccc(C(=O)N2CCCC2(C)c2nc(C)cc(N(C)C)n2)n1` (configuration not stated), the cytotoxicity at 10 µM was -7.56%.

As for `COc1ccc(Cl)cc1C(=O)N1CCCC(n2nc(C)nc2C)C1` (configuration not stated), the cytotoxicity at 10 µM is -4.53%.

On to `CN(C)C1CCN(C(=O)NCc2ccc(Cn3cncn3)cc2)CC1`, for which the cytotoxicity at 10 µM was -3.6%.

Take `N#Cc1ccc(F)c(CNC(=O)NC(CO)c2ccccc2)c1` (configuration not stated): the cytotoxicity at 10 µM is 4.16%.

Turning to `CC(=O)N1CCC2(CC1)CN(C(=O)c1ccc3c(c1)OCCO3)C2`, the cytotoxicity at 10 µM came out at 9.15%.

On to `O=C(NCc1cc2n(n1)CCCN(Cc1ccc(Cl)s1)C2)C1CCC1`, for which the cytotoxicity at 10 µM amounted to 5.46%.

As to `O=C(c1cccc2[nH]ncc12)N1CCCC1c1noc(C2CC2)n1` (configuration not stated), the cytotoxicity at 10 µM is -2.91%.

With `CCn1nc2c(cc1=O)CN(Cc1nnc(C3CC3)o1)CC2`, the cytotoxicity at 10 µM was -16.2%.

In the case of `COC(=O)c1cccc(C(=O)NCc2ccc(C)o2)n1`, the cytotoxicity at 10 µM came to 11.5%.

As to `CC1(C)CNC(=O)c2nc(-c3nnc(-c4ccccc4)[nH]3)[nH]c2C1`, the cytotoxicity at 10 µM is -5.79%.

As for `CCn1cc(CNC(=O)CCc2nnc(-c3ccc(C)s3)o2)cn1`, the cytotoxicity at 10 µM is -2.83%.

Turning to `Cc1nc(C2CCCN2C(=O)CCc2ccc(F)cc2)ncc1C(N)=O` (configuration not stated), the cytotoxicity at 10 µM is -15.7%.

In the case of `CCc1cnc(N)nc1NC(C)c1ccc(C)c(C)c1` (configuration not stated), the cytotoxicity at 10 µM stood at 21.3%.

In the case of `Cc1occc1C(=O)N1C[C@@H]2OCCN(C(C)C)[C@@H]2C1`, the cytotoxicity at 10 µM is -73.4%.

As to `CC(C)C(=O)NCc1ccc(-n2cncn2)nc1`, the cytotoxicity at 10 µM worked out at 0.239%.

In the case of `Cc1nn(C)c(Cl)c1C1CCCN1C(=O)c1ccncc1` (configuration not stated), the cytotoxicity at 10 µM was -11.2%.

Consider `c1ccc(CN2CCn3c(Cn4cncn4)cnc3C2)nc1`, for which the cytotoxicity at 10 µM is -70.7%.

Turning to `COCc1cc(CN(C)C(=O)c2c[nH]nc2-c2cccc(F)c2)n[nH]1`, the cytotoxicity at 10 µM came to 0.445%.

For `CC(C)c1nnc(CNCC2CCCN2c2cccnn2)o1` (configuration not stated), the cytotoxicity at 10 µM turned out to be 1.05%.

With `COc1ccc(Oc2ncccc2C(N)=O)cc1CN1CCCC1`, the cytotoxicity at 10 µM was found to be 0.0453%.

As for `NC(=O)C1CCN(C(=O)c2cccc(CN3CCOCC3)c2)CC1`, the cytotoxicity at 10 µM was -20%.

Consider `CCNC(=O)C(C)Oc1ccc(N(C)S(C)(=O)=O)cc1` (configuration not stated), for which the cytotoxicity at 10 µM stood at 1.07%.

In the case of `O=C(CC1CCCC1)N1CCN2C[C@@H](CO)[C@H](c3ccccc3)[C@H]2C1`, the cytotoxicity at 10 µM is -4.73%.

Consider `O=c1nc(SCc2ccncc2)c2c(n1CCO)CCCC2`, for which the cytotoxicity at 10 µM is -23.8%.

For `c1cnc(N2CCN(Cn3nccc3-c3cccnc3)CC2)nc1`, the cytotoxicity at 10 µM is 8.99%.

For the molecule `Cc1ccc(-c2nc(C3CCN(C(=O)c4cnn(C)c4)CC3)no2)cn1`, the cytotoxicity at 10 µM was -1.55%.

Turning to `CSCC(C)(O)CNc1ncccc1C(F)(F)F` (configuration not stated), the cytotoxicity at 10 µM was found to be 13.7%.

With `CC(C)c1nccc(-c2nccn2CCN(C)S(C)(=O)=O)n1`, the cytotoxicity at 10 µM was found to be 7.53%.

With `N#CCc1ccc(OCC(=O)NS(=O)(=O)c2ccc(Cl)s2)cc1`, the cytotoxicity at 10 µM was found to be 6.41%.

In the case of `Cn1c(C2CC2)nc2c1CCN(CCS(=O)(=O)c1ccccc1)C2`, the cytotoxicity at 10 µM was found to be 3.73%.

On to `CC(C)c1nnc(N2C[C@H]3CC[C@@H](C2)N(CC2CCC2)C3)s1`, for which the cytotoxicity at 10 µM is -7.38%.

As to `CN(C)c1cnn(CC(=O)N2CCN(c3ccccc3)CC2)c(=O)c1`, the cytotoxicity at 10 µM is -13.8%.

With `Cc1ccc(CN2CCn3c(CN(C)C(C)C)cnc3C2)s1`, the cytotoxicity at 10 µM is 8.33%.

As to `CN(Cc1cccc(F)c1)C(=O)CN1CCCCC1Cn1cncn1` (configuration not stated), the cytotoxicity at 10 µM was -8.25%.

In the case of `CC(C)N1C[C@@H](F)[C@@H](OCc2nc3ncccc3[nH]2)C1`, the cytotoxicity at 10 µM came to 5.47%.

With `CC(=O)N1CCCN(C(=O)CCc2c(C)nc3ccnn3c2C)CC1`, the cytotoxicity at 10 µM was -3.12%.

For the molecule `O=C(NC(c1ccc(Cl)cc1)C(F)(F)F)c1nc(=O)[nH][nH]1` (configuration not stated), the cytotoxicity at 10 µM was 11.5%.

Turning to `COC(C)(C)CNC(=O)N1CCCC1c1c(C)n[nH]c1C` (configuration not stated), the cytotoxicity at 10 µM came out at 1.76%.

On to `Cc1cc(N(C)C)nc(NCCn2cccn2)n1`, for which the cytotoxicity at 10 µM was found to be 5.65%.

With `N#CCCCOc1cccnc1NC(=O)CC1CCCCC1`, the cytotoxicity at 10 µM worked out at 21.9%.

In the case of `CC(C)NC1CC2(CCNCC2)c2cc(F)ccc21` (configuration not stated), the cytotoxicity at 10 µM is -9.05%.

For the molecule `CCN(Cc1cccnc1)CC1(C)Cc2c(N)nc(N)nc2O1` (configuration not stated), the cytotoxicity at 10 µM stood at 0.705%.

Turning to `Cc1cc(C2CCCN2C(=O)NCc2cccnc2)on1` (configuration not stated), the cytotoxicity at 10 µM was determined as 0.458%.

For the molecule `CCC(C)N1CCc2nc(N3CCCC3)nc(NC(C)C)c2C1` (configuration not stated), the cytotoxicity at 10 µM was 8.53%.

Consider `COCc1cc(N(C)Cc2cnccn2)nc(C(C)(C)C)n1`, for which the cytotoxicity at 10 µM is 8.24%.

Consider `CS(=O)(=O)CCCC(=O)N1CCN(CC2CC2)c2ccccc21`, for which the cytotoxicity at 10 µM is -3.2%.

On to `Cc1nn(C)c(N(C)C)c1CNCc1ccc(OCCN(C)C)cc1`, for which the cytotoxicity at 10 µM was -4.89%.

Take `CCC1CN(CC(=O)NC(C)C)CCO1` (configuration not stated): the cytotoxicity at 10 µM is 2.16%.

`COC[C@H]1CCC[C@]12CN(S(=O)(=O)c1cccs1)CCO2`: the cytotoxicity at 10 µM is -1.34%.

Turning to `O=C1CN(c2ccc(CNC(=O)Nc3nccs3)cc2)CCN1`, the cytotoxicity at 10 µM stood at 1.93%.

In the case of `Cc1cccc(C(=O)N2CCC[C@]3(C[C@@H](OCC4CC4)CO3)C2)n1`, the cytotoxicity at 10 µM is -82.9%.

In the case of `CC(O)Cc1cn(CC2CCN(C3CCSCC3)CC2)nn1` (configuration not stated), the cytotoxicity at 10 µM stood at 8.88%.

`CN(C)S(=O)(=O)N1CC[C@]2(C[C@H](Oc3ncccc3F)CO2)C1`: the cytotoxicity at 10 µM worked out at 2.47%.

As for `CCN1CC2(CCCCN2C(=O)c2ccn(C)n2)CC1=O` (configuration not stated), the cytotoxicity at 10 µM was determined as 10.5%.
